Compound activity: PubChem, The Scripps Research Institute Molecular Screening Center
This is a sample that favours compounds with a hit; in the whole collection about 2.5% have one here.
TCR CD3 inh: blocks the human TCR-CD3 interaction; TAMRA-labeled TCR probe fluorescence, biochemical; inhibition, % at 9.4 µM; 0.37% of 360,000 active; AID 651800; in the data active = inhibition above about 19%;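 note: recombinant mutant TCR 2C K166C tagged with TAMRA read by polarization; 0% = receptor in buffer alone and 100% = receptor with positive control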
ABHD4 inh: inhibitors of mouse ABHD4; 0.54% of 370,000 active; Q8VD66; inhibition, % at 8.92 µM; purified mABHD4, FP-Rh probe fluorescence polarization; AID 720543;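 active = inhibition exceeding the mean over every tested compound plus 3 SD, cut at about 30% in these data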;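 note: 0% = plate median of compound wells and 100% = S159A mutant with DMSO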
Target sequence (Q8VD66 whole entry, looked up): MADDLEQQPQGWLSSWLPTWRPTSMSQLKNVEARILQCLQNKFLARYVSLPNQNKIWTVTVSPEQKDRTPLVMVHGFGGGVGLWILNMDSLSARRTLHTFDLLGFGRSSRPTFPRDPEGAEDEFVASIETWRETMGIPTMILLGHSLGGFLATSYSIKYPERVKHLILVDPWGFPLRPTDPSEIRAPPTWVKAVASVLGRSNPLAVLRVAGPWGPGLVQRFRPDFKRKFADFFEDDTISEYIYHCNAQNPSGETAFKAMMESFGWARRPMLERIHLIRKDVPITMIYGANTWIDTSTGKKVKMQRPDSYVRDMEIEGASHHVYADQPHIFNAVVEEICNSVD
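System: mouse ABHD4 enzyme, wild type / Medium: HEPES pH 7.0, NaCl, Pluronic buffer / Reagent: FP-Rh activity-based fluorescent probe / Control set: S159A mutant high control, sample median low control / Detection: fluorescence polarization with parallel and perpendicular emission, 525/598 nm / Schedule: 45 min + 60 min at 25 °C / Compound dosing: 8.92 µM, single dose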
HTRA1 inhibitor: HTRA1 (human) protease inhibition; Q92743; recombinant HTRA1, FP-rhodamine activity-based probe, fluorescence polarization; inhibition, % at 5.96 µM; 0.5% of 340,000 active; in the data active = inhibition above about 36%;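 note: 0% = enzyme with DMSO and 100% = wells lacking enzyme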
PRMT1 inh: PRMT1 (human) inhibition, primary screen. inhibition, % at 2.79 µM. recombinant PRMT1, activity-based probe fluorescence polarization. 1.3% of 370,000 active;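 active = inhibition above about 21% made by adding two undisclosed values, limit read from the data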
SIAE primary: inhibitors of human sialic acid acetylesterase SIAE; SIAE FP-Rh probe binding, fluorescence polarization; inhibition, % at 9.66 µM; 0.69% of 370,000 active;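 active = inhibition above a cutoff: mean of compounds within the control limits plus 3 SD of those, cut at about 17% in these data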;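 note: 0% = plate median of compound wells and 100% = probe without SIAE protein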
PRMT1 inh conf: confirmation of human PRMT1 inhibitors; shares compounds with PRMT1 inh; recombinant His-PRMT1, activity-based probe fluorescence polarization; inhibition, % at 2.79 µM; 42% of 3,300 active;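 active = mean inhibition across replicates above the hit cutoff derived for the earlier primary screen, cut at about 22% in these data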
* marks the source's active call; other numbers are inactive results; x = no result given.

SMILES	TCR CD3 inh	ABHD4 inh	HTRA1 inhibitor	PRMT1 inh	SIAE primary	PRMT1 inh conf
CN(Cc1c(F)cccc1Cl)C(=O)c1ccc(NC(=O)CC2SC(N3CCCC3)=NC2=O)cc1 (stereo unspecified)	8	-1	-3	101*	0	2
O=C(Cc1cn(Cc2ccccc2)c2ccccc12)Nc1ccc(Oc2cccnc2)cc1	-1	-9	x	2	-7	x
CCOC(=O)CNC(=O)CSc1nc(Cc2cccs2)nc2ccccc12	-1	4	-8	27*	-4	22*
O=C(NCc1ccc2c(c1)OCO2)c1nc(S(=O)(=O)Cc2ccccc2F)ncc1Cl	-5	4	-2	29*	1	22*
COc1ccc(C(=O)/C=C/C(=O)N(CC(=O)NC2CCCCC2)CC2CCCO2)c(O)c1 (stereo unspecified)	6	2	-15	34*	-4	41*
Cc1ccc(C(=O)CSc2ccccn2)cc1	4	-6	-1	61*	6	40*
CCOC(=O)C1=C(C)NC(=NC)SC1c1ccccc1 (stereo unspecified)	-10	4	8	2	-1	x
Cc1nn(C)c(C)c1N1C(=O)c2cccc3c(Br)ccc(c23)C1=O	9	4	-3	57*	4	0
O=C(O)CN1C(=O)/C(=C\C(Br)=C\c2ccccc2)SC1=S	0	13	-3	31*	0	33*
Fc1ccc(-c2n[nH]c(=S)n2/N=C/c2c[nH]c3ccccc23)cc1	-2	1	-7	31*	-1	22*
Cc1ccc(-c2cc(-c3ccc(F)cc3)c(C#N)c(N)n2)o1	-2	7	17	46*	-10	20
CN(CCc1ccccn1)C(=O)Nc1ccc(Cl)cc1	0	3	1	1	2	x
CC1C(=O)N(Cc2cn(CCC3OCCCO3)nn2)CCS(=O)(=O)N1Cc1ccc(-c2ccc(F)nc2)cc1 (stereo unspecified)	-8	5	2	55*	-2	-3
O=C(N/N=C/c1ccc(N2CCCCC2)o1)c1ccccc1[N+](=O)[O-]	1	11	6	31*	8	5
Cc1ccc(C)c(N2CCN(c3nc4ccccc4c(=O)n3Cc3ccccc3)CC2)c1	5	2	-2	-1	1	x
CCc1cc2cc(C)c(C)cc2nc1SCC(=O)NNC(=O)c1ccco1	2	-14	-9	29*	-4	-2
CC(C)n1c(-c2ccccc2)nc(=S)c2c1CCCC2	-5	13	x	36*	1	3
CS/C(=N\S(=O)(=O)c1cccs1)NC(=O)CSc1nc2ccccc2s1	15	-3	6	28*	-10	33*
O=C(NCc1ccc2c(c1)OCO2)c1nc(S(=O)(=O)Cc2ccccc2)ncc1Cl	3	-6	3	25*	-2	17
COc1cccc(=O)c2c(C)n(CC(=O)c3ccccc3)c(C)c12	6	26	29	36*	5	8
O=C1C(Cl)=C(NCCCO)C(=O)c2ccccc21	-5	-7	4	3	6	x
Cc1cc(Nc2ccccc2)nc(NCc2ccccc2)n1	-4	21	-11	0	-5	x
O=C(CSc1ccc(Br)cc1)NCC1(N2CCCCC2)CCCCC1	7	-4	-3	-1	1	x
O=C(COCc1ccccc1)N1CC[C@H]2[C@H](CCCN2Cc2ccccc2)C1	x	-6	x	-2	10	x
COc1ccc(C/C(N)=N/OC(=O)c2cccc([N+](=O)[O-])c2)cc1	-6	4	-5	45*	-3	4
SMILES	TCR CD3 inh	ABHD4 inh	HTRA1 inhibitor	PRMT1 inh	SIAE primary	PRMT1 inh conf
CCOc1ccc(N2C(=O)CC(NCCNc3ccc([N+](=O)[O-])cn3)C2=O)cc1 (stereo unspecified)	-3	-8	-3	49*	-3	7
Cc1ccc2c(c1)N(CCCC(=O)NCc1cccs1)C(=O)CO2	x	6	x	-1	3	x
COc1ccc(C(c2nnnn2C(C)(C)C)N2CCN(c3nc4ccccc4s3)CC2)cc1OC (stereo unspecified)	0	-1	4	-1	5	x
Cc1ccc(S(=O)(=O)CCSC(=N)N)cc1	6	-1	4	25*	3	7
C[C@H]1[C@H](c2ccccc2)Oc2cccc(NCCc3ccccc3)c2S(=O)(=O)N1Cc1ccc(F)cc1	-1	-2	x	-3	-1	x
O=C(CCc1ccccc1)N1CCN(Cc2ccc(F)cc2Cl)CC1	7	0	-2	-1	0	x
CS(=O)(=O)N1N=C(c2cccs2)CC1c1ccco1 (stereo unspecified)	-3	2	-5	41*	0	4
CSc1nc2nccc(-c3ccc(Oc4ccccc4)cc3)n2n1	5	-24	-36	-1	-10	x
O=c1/c(=C/c2ccco2)sc2n1CN(c1cccc(Br)c1)CN=2	3	28	8	12	-1	x
O=C(COC(=O)C1CC2C=CC1C2)Nc1ccc([N+](=O)[O-])cc1 (stereo unspecified)	-4	-4	-5	-3	-3	x
CC(C)c1nnc(NC(=O)c2nc(S(=O)(=O)Cc3ccccc3F)ncc2Cl)s1	3	2	x	7	2	x
CC(C)CC1=NN2C(=N)/C(=C\c3coc4ccccc4c3=O)C(=O)N=C2S1	-2	3	-24	34*	-19	48*
Cc1nn(CCc2nc(-c3ccco3)cs2)c2[nH]c(=O)cc(C(F)(F)F)c12	8	9	0	34*	6	7
CCc1cc(C(=O)Nc2ccc(OC)nc2)sc1C	5	-4	-4	26*	-4	7
CCOC(=O)C1CCCN(C2CC(=O)N(c3ccc(C)c(C)c3)C2=O)C1 (stereo unspecified)	-3	1	0	46*	-6	4
CCn1cc(C(=O)N2CCn3c(nc4ccccc43)C2)c(=O)c2ccc(C)nc21	-8	4	7	31*	-4	3
CC(=O)c1sc2nc(-c3cccs3)cc(C(F)(F)F)c2c1N	-7	-2	-26	31*	-2	20
CC(=O)Nc1c(O)nc(SCC(=O)Nc2ccc(C(C)=O)cc2)[nH]c1=O	11	-3	-1	59*	-1	19
CCN(CC)C(=O)CSc1nnc([C@@H](NC(=O)OC(C)(C)C)C(C)C)o1	1	-2	-6	-2	-2	x
O=Nc1c(O)[nH]c2c(F)cccc12	-3	8	13	1	5	x
CCCCCOc1ccc(C(=O)CCN2CCOCC2)cc1	-3	0	-1	26*	-1	2
